The source made the active and inactive calls. The calls are words filed in the database; no cut-off is given here.
What was measured:
[1] = molecular target: T1, ATPase family AAA domain-containing protein 2 (Homo sapiens, UniProt Q6PL18); experiment: Displacement of SGRG-K(Ac)-GG-K(Ac)-GLG-K(Ac)-GGAKRHRKV-biotin) from His6/FLAG-tagged TEV fused ATAD2 bromodomain (981 to 1121 residues) (unknown origin) expressed in Escherichia coli BL21(DE3) cells after 30 mins by TR-FRET assay
T1 sequence (Q6PL18 whole entry): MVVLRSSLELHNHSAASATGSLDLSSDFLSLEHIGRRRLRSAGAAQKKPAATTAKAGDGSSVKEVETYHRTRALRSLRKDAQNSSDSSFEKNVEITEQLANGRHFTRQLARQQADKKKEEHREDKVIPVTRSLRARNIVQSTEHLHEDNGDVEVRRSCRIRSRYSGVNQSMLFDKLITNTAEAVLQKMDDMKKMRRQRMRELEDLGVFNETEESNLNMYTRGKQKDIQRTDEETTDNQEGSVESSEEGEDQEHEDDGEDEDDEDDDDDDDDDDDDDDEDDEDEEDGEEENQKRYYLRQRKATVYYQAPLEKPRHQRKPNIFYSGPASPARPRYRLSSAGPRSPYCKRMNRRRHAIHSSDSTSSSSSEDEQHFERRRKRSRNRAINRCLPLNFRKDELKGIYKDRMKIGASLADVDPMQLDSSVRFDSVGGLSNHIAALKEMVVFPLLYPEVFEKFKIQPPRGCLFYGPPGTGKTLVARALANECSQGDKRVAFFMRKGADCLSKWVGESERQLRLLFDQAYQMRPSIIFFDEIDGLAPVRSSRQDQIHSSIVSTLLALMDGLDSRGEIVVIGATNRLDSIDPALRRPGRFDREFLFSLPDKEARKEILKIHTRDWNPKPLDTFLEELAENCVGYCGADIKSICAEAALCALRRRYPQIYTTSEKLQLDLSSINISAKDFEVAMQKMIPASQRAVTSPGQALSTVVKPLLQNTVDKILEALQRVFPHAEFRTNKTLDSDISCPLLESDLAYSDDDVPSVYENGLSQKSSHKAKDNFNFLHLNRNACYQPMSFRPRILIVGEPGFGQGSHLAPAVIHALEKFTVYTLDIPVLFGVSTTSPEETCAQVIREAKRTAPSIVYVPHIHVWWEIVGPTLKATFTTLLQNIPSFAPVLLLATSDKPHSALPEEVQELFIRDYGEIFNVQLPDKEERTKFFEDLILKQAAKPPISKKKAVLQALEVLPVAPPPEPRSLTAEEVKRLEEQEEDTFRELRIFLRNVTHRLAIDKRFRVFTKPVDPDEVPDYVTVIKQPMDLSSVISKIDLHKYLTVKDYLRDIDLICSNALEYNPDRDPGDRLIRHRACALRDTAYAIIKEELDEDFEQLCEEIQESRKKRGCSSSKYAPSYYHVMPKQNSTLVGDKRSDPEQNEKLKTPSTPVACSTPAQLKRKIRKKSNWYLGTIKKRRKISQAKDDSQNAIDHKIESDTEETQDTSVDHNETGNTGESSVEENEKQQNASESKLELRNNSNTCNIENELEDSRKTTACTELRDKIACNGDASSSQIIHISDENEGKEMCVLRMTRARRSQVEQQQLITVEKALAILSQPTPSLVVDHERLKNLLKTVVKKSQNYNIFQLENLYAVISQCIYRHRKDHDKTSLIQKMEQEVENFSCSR

[2] = molecular target: T1, ATPase family AAA domain-containing protein 2; experiment: (§1) Binding affinity to His6/FLAG-tagged TEV fused ATAD2 bromodomain (950 to 1148 residues) (unknown origin) expressed in Escherichia coli BL21(DE3) cells by surface plasmon resonance
Summary of the method: (§2)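 SPR screen of concentration–response up to 100 μM. Wild-type ATAD2 and a Y1021A/N1064A mutant lacking the acetyl-lysine binding motif were run in parallel. Hits were classed as binding, nonbinding or linear binding (nonsaturating response, calculated Kd above the top concentration).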

[3] = molecular target: Bromodomain-containing protein 4 (Homo sapiens, UniProt O60885, Y97A); experiment: Displacement of Alexa Fluor 647 labelled ligand from His6-tagged BRD4 BD2 (1 to 477 residues)/BD1 Y97A mutant (unknown origin) after 30 mins by TR-FRET assay
Summary of the method: (§3)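 BET selectivity by TR-FRET fluoroligand displacement. Uses tandem BET bromodomain constructs carrying a mutation in the non-assayed bromodomain.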

[4] = molecular target: Bromodomain-containing protein 4 (Homo sapiens, UniProt O60885, Y390A); experiment: Displacement of Alexa Fluor 647 labelled ligand from His6-tagged BRD4 BD1 (1 to 477 residues)/BD2 Y390A mutant (unknown origin) after 30 mins by TR-FRET assay; summary of the method: as §3
[5] = molecular target: T2, ATPase family AAA domain-containing protein 2 (Homo sapiens) (UniProt Q6PL18); experiment: Displacement of SGRG-K(Ac)-GG-K(Ac)-GLG-K(Ac)-GGAKRHRKV-biotin) from His6/FLAG-tagged TEV fused ATAD2 bromodomain (981 to 1121 residues) (unknown origin) expressed in Escherichia coli BL21(DE3) cells at 10 uM after 30 mins by TR-FRET assay relative to control
T2 sequence (whole entry): T1 sequence (Q6PL18 whole entry)

[6] = molecular target: T2, ATPase family AAA domain-containing protein 2 (Homo sapiens); experiment: Binding affinity to 15N-labelled ATAD2 (981 to 1108 residues) (unknown origin) at 100 uM by 1H-15N HSQC NMR analysis
Summary of the method: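 15N–1H HSQC spectra of labelled ATAD2 bromodomain recorded with and without compound at 100 μM. Binding is judged from spectral changes.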

[7] = molecular target: T2, ATPase family AAA domain-containing protein 2 (Homo sapiens); experiment: as §1; summary of the method: as §2
[8] = molecular target: T1, ATPase family AAA domain-containing protein 2; experiment: Inhibition of ATAD2 bromodomain in human HUT78 chromatin lysate after 2 hrs by bromosphere competition binding assay
Summary of the method: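 Bromosphere chemoproteomic assay. Measures competitive inhibition of binding of endogenous full-length ATAD2 from Hut-78 cells.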

[9] = molecular target: T2, ATPase family AAA domain-containing protein 2 (Homo sapiens); experiment: Displacement of SGRG-K(Ac)-GG-K(Ac)-GLG-K(Ac)-GGAKRHRKV-biotin) from His6/FLAG-tagged TEV fused ATAD2 bromodomain (981 to 1121 residues) (unknown origin) expressed in Escherichia coli BL21(DE3) cells at 100 to 300 uM after 30 mins by TR-FRET assay relative to control

Compound	IC50 [1] [µM]	Kd [2] [µM]	IC50 [3] [µM]	IC50 [4] [µM]	inhibition [5] [%]	Activity [6]	Activity [7]	pIC50 [1]	IC50 [8] [µM]	Activity [9] [%]
CCC(=O)Nc1ccc(CC)c(S(=O)(=O)N2CCCCC2)c1	> 1000	–	–	–	–	–	–	–	–	–
CCC(=O)Nc1ccc(N)c(S(=O)(=O)N2CCCCC2)c1	> 1000	–	–	–	–	–	–	–	–	–
Cc1ccc(NC(=O)CN2C(=O)CN(C)C2=O)cc1S(=O)(=O)N1CCCCC1	50.1	50.1	> 501	> 501	30	Active	–	–	–	–
O=C(CCNC1=NS(=O)(=O)c2ccccc21)Nc1ccc(Cl)c(S(=O)(=O)N2CCCC2)c1	10	15.8	> 50.1	> 50.1	47	Active	–	–	–	–
CCC(=O)Nc1ccc(O)c(S(=O)(=O)N2CCCCC2)c1	> 1000	–	–	–	–	–	–	–	–	–
O=C(CN1C(=O)NC(CCc2ccccc2)C1=O)Nc1ccc(Cl)c(S(=O)(=O)N2CCCCC2)c1 (centres undefined)	3.16	–	> 50.1	> 50.1	48	Active	Active	–	–	–
CSCCC1NC(=O)N(CC(=O)Nc2ccc(Cl)c(S(=O)(=O)N3CCOCC3)c2)C1=O (centres undefined)	10	15.8	> 50.1	> 50.1	30 to 40	Active	–	–	–	–
Cc1ccc(NC(=O)CN2C(=O)NC(C)(C3CC3)C2=O)cc1S(=O)(=O)N1CCCCC1 (centres undefined)	12.6	20	> 50.1	> 50.1	52	Active	–	–	–	–
O=C(CNC(=O)C1CCCCC1)Nc1ccc(Cl)c(S(=O)(=O)N2CCCCC2)c1	> 100	–	> 50.1	> 50.1	29	Active	Active	–	–	–
Cc1ccc(C2(C)NC(=O)N(CC(=O)Nc3ccc(C)c(S(=O)(=O)N4CCCCC4)c3)C2=O)cc1 (centres undefined)	10	12.6	> 50.1	5.01	33	Active	–	–	–	–
CC1(C2CC2)NC(=O)N(CC(=O)Nc2ccc(Cl)c(S(=O)(=O)N3CCCCC3)c2)C1=O (stereo in doubt; 18)	–	–	31.6	10	–	–	–	5.9	–	–
Cc1ccc(NC(=O)CN2C(=O)NC3(CCc4ccccc43)C2=O)cc1S(=O)(=O)N1CCCCC1 (centres undefined)	7.94	15.8	> 50.1	> 50.1	61	Active	–	–	–	–
O=C(CCNC(=O)c1ccccc1)Nc1ccc(Cl)c(S(=O)(=O)N2CCCCC2)c1	> 100	50.1	39.8	> 50.1	27	Active	–	–	–	–
COc1ccc(NC(=O)CN2C(=O)NC(C)(C3CC3)C2=O)cc1S(=O)(=O)N1CCCCC1 (racemic)	> 100	–	> 50.1	> 50.1	–	–	–	–	–	–
CC1(C2CC2)NC(=O)N(CC(=O)Nc2ccc(C(F)(F)F)c(S(=O)(=O)N3CCCCC3)c2)C1=O (racemic)	10	–	25.1	> 50.1	–	–	–	–	–	–
CCN(CC)S(=O)(=O)c1cc(NC(=O)CN2C(=O)NC(C)(c3ccccc3)C2=O)ccc1C (centres undefined)	31.6	50.1	39.8	> 501	29	Active	–	–	–	–

Compound	IC50 [1] [µM]	Kd [2] [µM]	IC50 [3] [µM]	IC50 [4] [µM]	inhibition [5] [%]	Activity [6]	Activity [7]	pIC50 [1]	IC50 [8] [µM]	Activity [9] [%]
CCC(=O)Nc1ccc(OC)c(S(=O)(=O)N2CCCCC2)c1	> 1000	–	–	–	–	–	–	–	–	–
CC1(C2CC2)NC(=O)N(CC(=O)Nc2ccc(Cl)c(S(=O)(=O)N3CCCCC3)c2)C1=O (racemic) [listing 1 of 2 here]	1.26	2	50.1	> 50.1	–	–	–	–	15.8	–
Cc1ccc(NC(=O)CN2C(=O)NC(Cc3ccccc3)C2=O)cc1S(=O)(=O)N1CCCCC1 (centres undefined)	> 100	–	> 50.1	> 50.1	18	Active	Active	–	–	–
Cc1ccccc1C(=O)NCC(=O)Nc1ccc(C)c(S(=O)(=O)N2CCCCCC2)c1	12.6	31.6	> 50.1	> 50.1	39	Active	–	–	39.8	–
Cc1ccc(NC(=O)CN2C(=O)NC(C)(C)C2=O)cc1S(=O)(=O)N1CCCCCC1	10	7.94	> 50.1	> 50.1	58	Active	–	–	–	–
CC1(C2CC2)NC(=O)N(CC(=O)Nc2cccc(S(=O)(=O)N3CCCCC3)c2)C1=O (racemic)	> 100	–	31.6	> 50.1	–	–	–	–	–	–
CC1(C2CC2)NC(=O)N(CC(=O)Nc2ccc(Cl)c(S(=O)(=O)N3CCCCC3)c2)C1=O (racemic) [listing 2 of 2 here]	–	–	–	–	79	Active	–	–	–	–
CCC(=O)Nc1ccc(Cl)c(S(=O)(=O)N2CCCCC2)c1	79.4	–	–	–	–	–	–	–	–	45 to 55
CC1(C2CC2)NC(=O)N(CC(=O)Nc2ccc(Cl)c(S(=O)(=O)N3CCCCC3)c2)C1=O (stereo in doubt; 19)	–	–	> 50.1	> 50.1	–	–	–	5.9	–	–
CCC(=O)Nc1ccc(Br)c(S(=O)(=O)N2CCCCC2)c1	15.8	–	–	–	–	–	–	–	–	–
CN(C)S(=O)(=O)c1cc(NC(=O)CN2C(=O)NC3(CCCc4ccccc43)C2=O)ccc1Cl (centres undefined)	5.01	7.94	> 50.1	> 50.1	52	Active	–	–	–	–
Cc1[nH]c(=O)c(C#N)c(C)c1CCC(=O)Nc1ccc(Cl)c(S(=O)(=O)N2CCCCC2)c1	1.26	6.31	> 50.1	> 50.1	77	Active	–	–	15.8	–
CCC(=O)Nc1ccc(C#N)c(S(=O)(=O)N2CCCCC2)c1	> 1000	–	–	–	–	–	–	–	–	–
CCC(=O)Nc1ccc(F)c(S(=O)(=O)N2CCCCC2)c1	> 1000	–	–	–	–	–	–	–	–	–
CCC(=O)Nc1ccc(C(F)(F)F)c(S(=O)(=O)N2CCCCC2)c1	> 1000	–	–	–	–	–	–	–	–	–

Source: ChEMBL document CHEMBL4311956, “A Qualified Success: Discovery of a New Series of ATAD2 Bromodomain Inhibitors with a Novel Binding Mode Using High-Throughput Screening and Hit Qualification” (J Med Chem, 2019)
